The list is not random: actives were taken first. Their share in the collection is about 0.55%.
V1R ag counter = agonists of human V1a receptor, primary screen, counter-screen for OXTR agonist project, fluorescence, CHO-V1R cells; Vasopressin V1a receptor (Homo sapiens), P37288; Fluo-8 calcium fluorescence, agonist mode; 0% DMSO, 100% 3 nM vasopressin; activation, % at 3 µM; 0.25% of 320,000 active;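 active means activation above the mean activation of all tested compounds plus 3 SD, per screening run, cut at about 20% in these data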;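 further: signal is peak over basal fluorescence ratio across a 100 second FLIPR read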
Target sequence (P37288 whole entry, looked up): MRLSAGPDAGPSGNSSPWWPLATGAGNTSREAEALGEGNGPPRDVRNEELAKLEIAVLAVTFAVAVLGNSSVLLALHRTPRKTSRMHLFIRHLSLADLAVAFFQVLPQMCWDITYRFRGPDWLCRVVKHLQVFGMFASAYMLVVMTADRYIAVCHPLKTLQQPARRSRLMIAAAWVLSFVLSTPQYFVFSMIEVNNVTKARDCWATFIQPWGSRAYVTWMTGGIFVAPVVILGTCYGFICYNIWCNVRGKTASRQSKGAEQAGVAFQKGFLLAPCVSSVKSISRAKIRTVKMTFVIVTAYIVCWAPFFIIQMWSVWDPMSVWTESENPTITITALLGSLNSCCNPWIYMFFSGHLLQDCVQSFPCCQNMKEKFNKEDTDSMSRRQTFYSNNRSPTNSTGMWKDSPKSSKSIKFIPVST
TRPML3 ag = human TRPML3 channel agonists, primary screen, cell-based, HEK293 TRPML3-YFP, Fluo-8 calcium fluorescence, 3 µM; Mucolipin-3 (Homo sapiens), Q8TDD5; 100% = the carbachol control signal; activation, % at 3 µM; 0.29% of 220,000 active; AID 1448, 2008;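 active means activation above its plate's cutoff, the mean activation of the plate's test wells plus 3 SD, cut at about 12% in these data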;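 further: 0% = DMSO only wells and 100% = carbachol wells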
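Test system: HEK293 cells stably carrying human TRPML3-YFP; Doses: single dose, 3 µM final nominal compound, 0.3% DMSO final; Schedule: dye loading 1 h 37 °C then 30 min ambient, 125 s read; Technique: Fluo-8 calcium fluorescence; Benchmarks: high control carbachol 87 µM, low control DMSO.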
OXTR ag = human OXTR agonists, primary screen, fluorescence, CHO-OTR cells, Fluo-8 calcium; Oxytocin receptor (Homo sapiens), P30559; Fluo-8 calcium fluorescence; normalized: DMSO 0%, oxytocin 100%; activation, % at 3 µM; 0.32% of 320,000 active; AID 2435, 2010;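 active means activation above the mean of all tested compounds plus 3 SD, cutoff set per screening run, cut at about 20% in these data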;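 further: peak over basal fluorescence ratio from a 100 s FLIPR kinetic read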
TRPN1 ag = zebrafish TRPN1 channel agonists, primary screen, cell-based, HEK293, calcium fluorescence; HEK293 zebrafish TRPN1-YFP, Fluo-8 calcium fluorescence; 100% = response to 87 µM carbachol; activation, % at 3 µM; 0.18% of 220,000 active; AID 1424, 2008;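 active means activation above its plate's cutoff, the mean activation of test wells on that plate plus 3 SD, cut at about 19% in these data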;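 further: 0% = DMSO alone and 100% = 87 µM carbachol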
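Material: zebrafish TRPN1-YFP in HEK293 cells. Doses: one dose of 3 µM, 0.3% DMSO. Incubation: dye 1 h 37 °C plus 30 min RT. Measured by: intracellular calcium fluorescence with Fluo-8.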
OXTR potentiate = human OXTR potentiators, primary screen, fluorescence, CHO-OTR cells, Fluo-8 calcium. activation, % at 3 µM. Oxytocin receptor (Homo sapiens), P30559. 0.061% of 320,000 active. Fluo-8 calcium fluorescence, potentiator mode; 0% = oxytocin EC15, 100% = EC100;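 active means activation above that plate's cutoff, the mean activation of tested compounds plus 3 SD, cut at about 6.6% in these data, passing the limit was not always enough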;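 further: 100% uses oxytocin at 75 nM as the full agonist control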
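System: human OTR in CHO cells / Also added: sub-maximal oxytocin, roughly EC15 / Control set: EC15 oxytocin low, 75 nM oxytocin high / Schedule: 6 min compound pre-incubation at room temperature, 100 s kinetic read / Compound: single-point 3.0 µM / Replication: singlicate / Technique: Fluo-8 calcium dye fluorescence / Read-out basis: % activation of max/min ratio relative to oxytocin controls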
V1R ag confirm = V1a receptor agonists, calcium signal, confirmation, Fluo-8 calcium fluorescence, CHO-V1R cells. agonist. activation, % at 3 µM. 20% of 180 active. AID 434964, 2010. shares compounds with V1R ag counter;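 active means average activation exceeds primary screen hit cutoff, cut at about 21% in these data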;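 further: peak over basal fluorescence ratio during a 100 s FLIPR read; 0% = DMSO only wells and 100% = 3 nM vasopressin wells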
OXTR ag counter = human OXTR agonists, counter-screen for V1R agonist project, fluorescence, CHO-OTR cells, triplicate; activation, % at 3 µM; 10% of 180 active; shares compounds with V1R ag counter; Fluo-8 calcium fluorescence;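 active means mean activation over three repeats above the cutoff from the earlier oxytocin receptor agonist screen, cut at about 20% in these data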;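 further: peak over minimum fluorescence ratio within a 100 second FLIPR read; 0% = DMSO only wells and 100% = oxytocin high control wells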
* = called active by the depositor; · = no result shown.

SMILES | V1R ag counter | TRPML3 ag | OXTR ag | TRPN1 ag | OXTR potentiate | V1R ag confirm | OXTR ag counter
O=C(Nc1ccc(N2CCOCC2)cc1)Nc1ccc(Cl)c(Cl)c1 | 21* | 3 | 17 | 2 | -8 | 11 | 10
COCCNC(=O)/C(C#N)=C/c1ccc(N2CCOCC2)o1 | 10 | 2 | 6 | 5 | -6 | · | ·
CCc1nnc(NC(=O)CCNC(=O)c2ccco2)s1 | 0 | · | 0 | · | -9 | · | ·
CCC(C)C(NC(=O)OCc1ccccc1)C(=O)NC(Cc1ccc(O)cc1)C(=O)OC (centres undefined) | 27* | 2 | 17 | 8 | -26 | 4 | 18
S=C1NC[C@H](c2ccccc2)N1CC1CCCCC1 | 2 | -1 | -1 | -3 | -6 | · | ·
COc1ccc(NC(=O)CCN2CCN(S(=O)(=O)c3ccc(F)cc3)CC2)cc1 | 1 | · | -1 | · | 4 | · | ·
COc1cc(C(=O)NNC(=S)NC(=O)c2ccccc2C)cc(OC)c1OC | 29* | 5 | 9 | 3 | -5 | 11 | 8
O=C(NCc1cccc(F)c1)c1cccc2c1C(=O)c1ccc(N3CCC(Cc4ccccc4)CC3)cc1S2(=O)=O | 17 | · | 11 | · | -11 | · | ·
O=C1Nc2ccccc2N(O)N1c1cc(-c2ccc(Cl)cc2)[nH]n1 | 5 | 0 | 0 | -2 | 0 | · | ·
CC(=Nc1ccc(O)cc1)c1sc2ccccc2c1O | 7 | 2 | 8 | 2 | -12 | · | ·
C[C@H](CO)N1C[C@H](C)[C@@H](CN(C)Cc2ccc(-c3ccccc3)cc2)Oc2c(NS(=O)(=O)c3cn(C)cn3)cccc2C1=O | 77* | · | 1 | · | -4 | -1 | 1
COc1cccc(NC(=O)Cn2nnc(C(=O)Nc3ccccc3)c2N)c1 | -1 | 0 | 0 | -1 | -16 | · | ·
O=C(Nc1ccnn1C1CCN(CCCc2ccccc2)CC1)c1ccccc1Cl | 2 | · | 2 | · | -6 | · | ·
O=C1c2ccccc2C(=O)N1CC(O)CNc1ccc(Br)cc1 (centres undefined) | 5 | 1 | 4 | 2 | -4 | · | ·
CC1(C)CC(=O)C(C(C2=C(O)CC(C)(C)CC2=O)c2ccc(Cl)c([N+](=O)[O-])c2)C(=O)C1 (centres undefined) | 48* | -1 | 8 | 0 | -6 | 16 | 10
CCc1nc2ccc(C(=O)N3CCN(c4ccc([N+](=O)[O-])cc4)CC3)cc2nc1CC | -2 | · | -3 | · | -12 | · | ·
O=C(CCN1CCCC1=O)NC1CCCc2c1cnn2-c1ccc(F)cc1F (centres undefined) | -1 | · | -1 | · | -7 | · | ·
CCOc1ccc(/C=C2\SC(=S)NC2=O)cc1OC | 1 | 1 | -1 | 1 | -5 | · | ·
O=c1c2ccccc2ncn1-c1ccc(Cl)cc1[N+](=O)[O-] | 0 | 1 | 0 | -1 | -17 | · | ·
COc1cc(/C=C2\SC(=O)N(CC(=O)Nc3ccccc3F)C2=O)cc(Cl)c1O | 22* | · | 17 | · | -15 | 67* | 60*
CCCOc1ccc(C2C(=O)N(C3CCCCC3)CC(=O)N2C2CC2)cc1OC (centres undefined) | 0 | 1 | 0 | 0 | 2 | · | ·
O=S(=O)(c1ccc(N2CCC(c3ccc(Cl)cc3)=N2)cc1)N(CCO)CCO | 19 | 1 | 9 | -1 | -21 | · | ·
COc1ccc(CC(=O)Nc2ccc(NC(=O)c3ccccc3F)cc2)cc1 | 32* | 0 | 0 | 2 | -8 | 13 | 3
CCOC(=O)c1sc(NC(=O)CSc2n[nH]c(-c3ccncc3)n2)c(C#N)c1C | 10 | 2 | 18 | 9 | -20 | · | ·
CCOc1ccccc1OCCCC(=O)Nc1sccc1C(N)=O | 0 | 0 | 0 | 1 | 4 | · | ·
SMILES | V1R ag counter | TRPML3 ag | OXTR ag | TRPN1 ag | OXTR potentiate | V1R ag confirm | OXTR ag counter
Cc1ccc(Oc2ccc(OCC(=O)NC3CCS(=O)(=O)C3)cc2)cc1 (centres undefined) | 9 | · | 10 | · | -13 | · | ·
COc1ccc(N=C2NC(=O)S/C2=C\c2ccc(N(C)C)cc2)cc1 | 21* | 3 | 18 | 8 | -24 | 26* | 20*
COc1ccc(Cl)cc1C(=O)NNC(=S)NC(=O)c1cc(-c2ccccc2)nc2ccccc12 | 26* | 1 | 14 | 5 | -22 | 35* | 21*
CC[N+]1=C(C)C(C)(C)c2cc(C)ccc21 | 23* | 4 | 14 | 11 | -4 | 5 | 3
Cc1cc(NCc2ccccc2)nc2ccccc12 | 32* | 3 | 17 | 4 | -35 | 14 | 1
COC(=O)c1ccccc1NC(=O)C(C)n1nc(C)c2c(C)n(-c3ccccc3)nc2c1=O (centres undefined) | 23* | · | 1 | · | -10 | 0 | -1
CCC[C@@H]1C[C@@H](C(=O)N[C@@H](C2O[C@H](SC)[C@H](O)[C@@H](O)[C@H]2O)[C@H](C)Cl)N(C)C1 (some centres undefined) | 43* | 1 | 1 | 0 | -2 | 4 | 1
CCOc1cc(/C=C2\CCCc3c2nc2ccccc2c3C(=O)O)ccc1OC | 60* | · | 7 | · | 1 | 0 | 0
Cc1ccc(SC/C(O)=C(\C#N)c2nc3ccccc3s2)cc1 | 8 | 1 | 11 | 1 | -30 | · | ·
O=C(NCCOc1ccccc1Cl)c1cccc2c1C(=O)c1ccc(Cl)cc1S2(=O)=O | -1 | · | 0 | · | -4 | · | ·
CCOC(=O)c1[nH]c(CN2CCN(c3ccc(OC)cc3)CC2)c(C(=O)OCC)c1C | 24* | · | 18 | · | -29 | 12 | 22*
COC(=O)C1=C(C)N(Cc2ccccc2)C(=NCCc2c[nH]c3ccccc23)N[C@H]1c1cccc(C(F)(F)F)c1 | 20* | · | 16 | · | -5 | 4 | 6
N#CCCN(CCC#N)C(=O)C1c2ccccc2Oc2ccccc21 | 26* | · | 12 | · | -6 | 1 | 1
CC(NC(=O)Nc1ccc(Cl)c(Cl)c1)C(c1ccccc1)N1CCOCC1 (centres undefined) | 44* | 0 | 14 | 1 | -18 | 25* | 8
O=C(NCc1ccco1)c1cccc2c1C(=O)c1ccc(N3CCC(Cc4ccccc4)CC3)cc1S2(=O)=O | 13 | · | 15 | · | -10 | · | ·
COc1ccc(Nc2cc(C(=O)NCCCOC(C)C)c3ccccc3n2)c(OC)c1 | 25* | · | 0 | · | -8 | 0 | -1
Nc1nc(-c2ccccn2)nc(N)c1Cc1ccc(Cl)cc1Cl | 22* | 2 | 15 | 3 | -11 | 7 | 4
Cc1cc(C(=O)Nc2c(C)nn(Cc3c(Cl)cccc3Cl)c2C)no1 | 1 | 1 | 0 | 0 | 1 | · | ·
